Active and inactive are the calls of the source.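 Rule for the calls, unless noted: active = NADPH fluorescence slope more negative than the mean of all samples by about 3 SD, 99.7% confidence; inactive = the rest.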
How the values were obtained:
[1] = inhibitors of TNFa-induced NFkB p65 translocation, primary screen, imaging, HUVEC, MLSMR starter and 10KST1 sets (AID 438;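 active = inhibition above 20% together with a positive visual image hit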;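 note: compound added about 3h40 before a 20 min TNFalpha stimulation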;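 for inhibition: signal is the nuclear over cytoplasmic p65 intensity ratio per well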); conditions: HUVEC TNFa-induced p65 nuclear translocation; cell count: measured here: nuclei count (cytotoxicity indicator), at 2.08 µM; inhibition: at 2 µM, stronger effect = higher value, 0% TNFa-plus-vehicle, 100% no-TNFa wells
[2] = inhibitors of mutant huntingtin aggregation, primary screen, imaging, exon1htt(103Q)mCFP cells, high-content imaging (AID 483;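 active = visual image review flags a hit and inhibition of aggregation exceeds 20%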;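 note: compound exposure lasted 3 days before fixation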;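 for nuclei count: percent of the per-plate median nuclei count of sample wells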); conditions: exon1htt(103Q)mCFP cell line, aggregate imaging, at 2 µM; inhibition of aggregation: stronger effect = higher value; nuclei count: measured here: cell count, toxicity
[3] = inhibitors of E-selectin induction by TNFa, primary screen, imaging, HUVEC, immunofluorescence, MLSMR starter and 10KST1 sets (AID 487;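 active = visually confirmed hit in the image check and inhibition above 20%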;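 for inhibition: signal is fraction of cell area covered by stained E-selectin grains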;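 for nuclei count: 100% = median nuclei count of all wells on the same plate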); conditions: HUVEC TNFalpha-induced E-selectin immunofluorescence imaging, at 2 µM; inhibition: stronger effect = higher value; nuclei count: measured here: cell number, toxicity
[4] = target: Voltage-gated potassium channel subunit beta-2 (Rattus norvegicus) (UniProt P62483); experiment: KvBeta enzyme negative modulators, primary screen, biochemical, NADPH fluorescence (AID 622;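 active = fluorescence slope higher than the sample average by over 3 SD, cut at about -0.22 in these data, passing the limit was not always enough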;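 note: slope of raw intensity against log time taken from 70 to 1610 s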); conditions: recombinant KvBeta, 4-cyanobenzaldehyde reduction, at 10 µM, stronger effect = higher value
Voltage-gated potassium channel subunit beta-2 (Rattus norvegicus), sequence (P62483 whole entry, looked up): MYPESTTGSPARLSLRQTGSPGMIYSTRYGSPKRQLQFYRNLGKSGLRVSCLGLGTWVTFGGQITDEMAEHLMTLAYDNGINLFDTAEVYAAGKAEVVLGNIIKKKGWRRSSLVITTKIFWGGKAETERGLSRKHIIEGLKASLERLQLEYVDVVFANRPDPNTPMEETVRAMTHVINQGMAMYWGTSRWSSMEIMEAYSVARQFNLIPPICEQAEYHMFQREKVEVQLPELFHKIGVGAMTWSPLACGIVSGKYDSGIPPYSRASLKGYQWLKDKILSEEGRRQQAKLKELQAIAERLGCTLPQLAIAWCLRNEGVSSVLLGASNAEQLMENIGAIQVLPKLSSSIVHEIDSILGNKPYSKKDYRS

[5] = target: Voltage-gated potassium channel subunit beta-2 (Rattus norvegicus) (UniProt P62483); experiment: KvBeta positive modulators, primary screen, biochemical, NADPH fluorescence (AID 623); conditions: Recombinant KvBeta, NADPH fluorescence decrease slope, 10 min; at 10 µM; stronger effect = lower value;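 note: fluorescence intensity change per second fitted from 20 to 320 s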
[6] = target: Muscarinic acetylcholine receptor M4 (Homo sapiens) (UniProt P08173); experiment: compounds altering M4/GIRK thallium flux, either direction, primary screen, M4 allosteric agonist project, cell-based, HEK293 M4/GIRK, BTC-AM (AID 625;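 active = fluorescence slope after compound addition differing from the mean of all tested samples at 99.7% confidence, mostly higher but some lower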;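 note: thallium influx through GIRK channels coupled to M4 in HEK293 cells with BTC-AM dye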); conditions: at 10 µM, actives lie on both sides
Muscarinic acetylcholine receptor M4 (Homo sapiens), sequence (P08173 whole entry, looked up): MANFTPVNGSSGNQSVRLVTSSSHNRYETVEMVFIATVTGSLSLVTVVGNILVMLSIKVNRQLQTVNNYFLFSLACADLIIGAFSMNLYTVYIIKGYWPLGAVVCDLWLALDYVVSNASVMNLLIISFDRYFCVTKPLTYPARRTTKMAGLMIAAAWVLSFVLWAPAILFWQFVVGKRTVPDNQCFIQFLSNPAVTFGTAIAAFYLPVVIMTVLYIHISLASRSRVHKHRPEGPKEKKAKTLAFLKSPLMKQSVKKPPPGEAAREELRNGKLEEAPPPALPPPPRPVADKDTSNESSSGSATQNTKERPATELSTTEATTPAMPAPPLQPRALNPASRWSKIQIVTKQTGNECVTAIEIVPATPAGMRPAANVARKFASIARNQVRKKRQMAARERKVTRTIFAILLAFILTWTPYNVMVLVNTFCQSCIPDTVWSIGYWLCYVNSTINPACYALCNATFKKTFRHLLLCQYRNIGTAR
In short: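 Material: M4/GIRK1/GIRK2 stable HEK293 cell line. Medium: pH 7.3 thallium assay buffer. Dosing: single compound concentration, 10 µM final. Schedule: 1 h dye loading, 2 min kinetic read. Measured by: kinetic fluorescence with BTC-AM dye. Read-out: post-addition slope, 15–24 s, of baseline-normalized fluorescence. Benchmarks: carbachol and DMSO controls.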

[7] = inhibitors of Sendai virus-induced IRF3 signaling, primary screen, TLR/RLR signaling modifier project, cell-based, Sendai virus stimulus, luciferase, 10K MLSCN set (AID 602276;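 active = inhibition at or above 50% at 10 µM; inactive = inhibition below 50%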;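 note: firefly luciferase from ISG56 promoter only with Renilla not read in this screen; 0% = Sendai virus plus DMSO and 100% = medium plus DMSO without virus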); conditions: HEK293 RL24 IRF3 luciferase reporter, at 10 µM, stronger effect = higher value
[8] = inhibitors of poly I:C-induced TLR3 signaling, primary screen, cell-based, poly I:C stimulus, luciferase, 10K MLSCN set (AID 602277;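 active = inhibition of the reporter signal at or above 50%; inactive = inhibition below 50%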); conditions: HEK293-TLR3 RL24 IRF3 luciferase reporter, at 10 µM, stronger effect = higher value

Compound	cell count [1]	inhibition [1]	inhibition of aggregation [2]	nuclei count [2] [%]	inhibition [3]	nuclei count [3] [%]	fluorescence slope [4]	NADPH fluorescence slope [5]	fluorescence slope [6]	inhibition [7]	inhibition [8]
COc1ccc2oc(C)c(C(=O)Cn3ccnc3)c2c1	488	-7.3% (inactive)	22.7% (inactive)	54.3	-16% (inactive)	108	-0.578 (inactive)	-1.5e-05 (inactive)	0.00618 (inactive)	-26.4% (inactive)	-28.5% (inactive)
COC(=O)c1ccccc1NC(=O)Nc1cc(C)cc(C)n1	205	0.9% (inactive)	-2.4% (inactive)	71.9	10.8% (inactive)	140	-0.504 (inactive)	-2.5e-05 (inactive)	0.00537 (inactive)	6.32% (inactive)	99% (active)
Cc1ccc(CCNC(=O)C2CCN(S(=O)(=O)c3cccc4nsnc34)CC2)cc1	644	5.2% (inactive)	-9.1% (inactive)	96.4	-129% (inactive)	158	-0.461 (inactive)	0.000103 (inactive)	0.00736 (inactive)	0.47% (inactive)	-16.3% (inactive)
COc1ccc(OC)c(NC(=O)CSc2nc3ccccc3c(=O)n2CCNC(C)=O)c1	497	-4.3% (inactive)	10.1% (inactive)	111	-17.6% (inactive)	115	-0.455 (inactive)	4e-05 (inactive)	0.00813 (inactive)	14.7% (inactive)	18.6% (inactive)
CCC(C)NC(=O)C1(C)CCC(=O)N1Cc1ccccc1OC (stereo not given)	406	-14.1% (inactive)	-3.9% (inactive)	105	-15.7% (inactive)	93.9	-0.512 (inactive)	0.000141 (inactive)	0.00751 (inactive)	12.9% (inactive)	22.5% (inactive)
CCOc1ncccc1C(=O)OCC(=O)Nc1ncc(C(F)(F)F)cc1Cl	474	-12.1% (inactive)	-26.1% (inactive)	80.7	-29% (inactive)	108	-0.588 (inactive)	2.6e-05 (inactive)	0.00542 (inactive)	22.1% (inactive)	18% (inactive)
CCn1c(=O)n(CC(=O)Nc2cc(OC)ccc2OC)c(=O)c2ccccc21	696	-1.6% (inactive)	17.9% (inactive)	63.6	-1.5% (inactive)	99.5	-0.564 (inactive)	-5.4e-05 (inactive)	0.00496 (inactive)	24.5% (inactive)	23.2% (inactive)
CCn1c(SCC(=O)NCCc2ccc(Cl)cc2)nnc1-c1cccs1	616	6.9% (inactive)	25.3% (inactive)	69.4	-11.2% (inactive)	106	-0.572 (inactive)	-5e-05 (inactive)	0.00799 (inactive)	-15.7% (inactive)	-13.3% (inactive)
N#Cc1cnc(SCC(=O)Nc2ccccc2C(F)(F)F)nc1N	743	2.2% (inactive)	15.1% (inactive)	102	-205% (inactive)	121	-0.371 (inactive)	5.4e-05 (inactive)	0.00496 (inactive)	14% (inactive)	22.7% (inactive)
CCOC(=O)CNC(=O)Cn1cnc2c(nnn2-c2cccc(Cl)c2)c1=O	629	-10% (inactive)	-8.9% (inactive)	140	-41.7% (inactive)	110	-0.477 (inactive)	4.8e-05 (inactive)	0.00553 (inactive)	-3.21% (inactive)	5.01% (inactive)
CC(C)(C)NC(=O)C(c1ccco1)N(C(=O)Cn1nnc(-c2ccc(F)cc2)n1)c1ccccc1 (stereo not given)	422	9.2% (inactive)	-1.8% (inactive)	99.8	-146% (inactive)	122	-0.551 (inactive)	8.1e-06 (inactive)	0.00525 (inactive)	15.8% (inactive)	26.6% (inactive)
O=c1c2c3nc4ccccc4nc3n(CC3CCCO3)c2ncn1CCc1ccccc1 (stereo not given)	440	-3.2% (inactive)	-0.4% (inactive)	116	-90.8% (inactive)	107	-0.378 (inactive)	-1.1e-05 (inactive)	0.00514 (inactive)	12.8% (inactive)	19.1% (inactive)
CCOC(=O)CNS(=O)(=O)c1c(C)noc1C	562	-2.5% (inactive)	-0.2% (inactive)	108	-40.9% (inactive)	105	-0.441 (inactive)	-0.000338 (inactive)	0.00456 (inactive)	1.51% (inactive)	2.6% (inactive)
OCc1nc2ccccc2n1CC(O)Cn1ccc2ccccc21 (stereo not given)	463	2.9% (inactive)	-7.1% (inactive)	98.2	-71.2% (inactive)	117	-0.577 (inactive)	-5e-05 (inactive)	0.00376 (inactive)	1.37% (inactive)	-8.82% (inactive)
COc1ccc(-c2cc(C(F)(F)F)nc(SCCC(=O)N3CCOCC3)n2)cc1	506	-6.7% (inactive)	-23.3% (inactive)	83.6	-59.7% (inactive)	133	-0.596 (inactive)	-1.1e-06 (inactive)	0.00462 (inactive)	16.4% (inactive)	-4.79% (inactive)
CCOc1ccc(S(=O)(=O)Nc2ccccc2C(=O)Nc2ccccc2N2CCOCC2)cc1	322	-2.1% (inactive)	17.2% (inactive)	94.9	-24.9% (inactive)	106	-0.522 (inactive)	-3.2e-05 (inactive)	0.00582 (inactive)	11.5% (inactive)	25.7% (inactive)
O=C(NC1CC2CCC1C2)c1ccc(CN2CCOCC2)cc1 (stereo not given)	362	6.1% (inactive)	4.3% (inactive)	91.8	-7.2% (inactive)	99.5	-0.466 (inactive)	-5.1e-05 (inactive)	0.0046 (inactive)	-25.1% (inactive)	-53.4% (inactive)
COc1nc2ccc(C)cc2cc1-c1noc(-c2cccnc2)n1	243	-0.9% (inactive)	3.8% (inactive)	62.9	-71.7% (inactive)	109	-0.456 (inactive)	3.8e-06 (inactive)	0.0055 (inactive)	6.17% (inactive)	-7.44% (inactive)
COC(=O)Cn1c2c(c3cc(C)ccc31)CCCC2	640	-9.9% (inactive)	23.1% (inactive)	91.1	-28.6% (inactive)	111	-0.523 (inactive)	-0.000167 (inactive)	0.00431 (inactive)	18.4% (inactive)	21.6% (inactive)
Cc1cc(C)nc(N2CCC(C(=O)NCc3cccc(C(F)(F)F)c3)CC2)n1	441	7.1% (inactive)	-55.6% (inactive)	85.9	45.5% (inactive)	85.1	-0.227 (inactive)	-4.8e-06 (inactive)	0.00567 (inactive)	11.9% (inactive)	14% (inactive)
CCc1nc2c(cnn2-c2ccc(Cl)cc2)c(=O)n1-c1ccc2c(c1)OCCO2	706	-7.7% (inactive)	-5.1% (inactive)	120	-49.7% (inactive)	122	-0.543 (inactive)	-1.7e-05 (inactive)	0.00631 (inactive)	3.09% (inactive)	-2.86% (inactive)
Cc1cccc(NC(=O)c2cc3n(n2)C(C(F)(F)F)CC(c2ccc4c(c2)OCO4)N3)c1 (stereo not given)	555	-6.9% (inactive)	0.5% (inactive)	82.7	45.8% (inactive)	127	-0.546 (inactive)	-3.2e-05 (inactive)	0.00563 (inactive)	25.3% (inactive)	25.4% (inactive)
CCOC(=O)CSc1nnc(CNC(=O)c2ccc(OC)c(OC)c2)n1C	375	-8.2% (inactive)	-1.1% (inactive)	82	-73% (inactive)	128	-0.578 (inactive)	-2.7e-05 (inactive)	0.00863 (inactive)	4.54% (inactive)	21.4% (inactive)
O=C(NC1CCc2ccccc21)C1CCN(S(=O)(=O)c2ccc(-n3cnnn3)cc2)CC1 (stereo not given)	698	7.5% (inactive)	-23.2% (inactive)	118	-37.5% (inactive)	91.8	-0.553 (inactive)	1.5e-06 (inactive)	0.00483 (inactive)	15.1% (inactive)	30.1% (inactive)
CCN1CCCC1CNCc1ccc(Cl)cc1Cl (stereo not given)	474	13.6% (inactive)	1.2% (inactive)	87.1	-106% (inactive)	152	-0.316 (inactive)	-1.4e-06 (inactive)	0.0068 (inactive)	-5.98% (inactive)	5.14% (inactive)

Source: PubChem BioAssay
